Screening results as filed in PubChem.
SKKanGAS inh – inhibitors of SKKanGAS S. pyogenes growth in kanamycin (SK-promoter or general growth effect). actives 1.3% (n = 300,000). BacTiter-Glo, 6 h. inhibition, % at 7.5 µM;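 active = mean replicate score, as percent of positive control median, at least 50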;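 also: strain carries kanamycin resistance gene driven by streptokinase promoter and grows in 40 µg/ml kanamycin; loss of luminescence reflects streptokinase promoter inhibition or plain growth inhibition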
UPR XBP1 act – activators of adaptive arm of unfolded protein response (XBP1); activation, % at 20 µM; actives 0.33% (n = 330,000); CHO-XBP1 luciferase reporter, IRE1-XBP1 UPR activation, luminescence; percent of tunicamycin response, DMSO as zero;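 active = versus positive control, 20 µM dose yields 30% or more activation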
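Material: CHO-XBP1 cells stably carrying IRE1-XBP1-driven luciferase reporter / Amount: 1000 cells per well / Compound: 20 µM, 1% DMSO / Times: 6 h treatment, 37 °C / Detection: luciferase luminescence / Measure: % activation of reporter signal versus tunicamycin and DMSO controls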
Mdm2-MdmX inh – inhibitors of human Mdm2/MdmX interaction; O15151+Q00987; SaOS-2 split-luciferase Mdm2/MdmX complementation, luminescence; inhibition, % at 8 µM; actives 3% (n = 330,000); AID 485346;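 active = inhibition of at least 50% at 8 µM in the primary screen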
Target sequence (O15151 whole entry, looked up): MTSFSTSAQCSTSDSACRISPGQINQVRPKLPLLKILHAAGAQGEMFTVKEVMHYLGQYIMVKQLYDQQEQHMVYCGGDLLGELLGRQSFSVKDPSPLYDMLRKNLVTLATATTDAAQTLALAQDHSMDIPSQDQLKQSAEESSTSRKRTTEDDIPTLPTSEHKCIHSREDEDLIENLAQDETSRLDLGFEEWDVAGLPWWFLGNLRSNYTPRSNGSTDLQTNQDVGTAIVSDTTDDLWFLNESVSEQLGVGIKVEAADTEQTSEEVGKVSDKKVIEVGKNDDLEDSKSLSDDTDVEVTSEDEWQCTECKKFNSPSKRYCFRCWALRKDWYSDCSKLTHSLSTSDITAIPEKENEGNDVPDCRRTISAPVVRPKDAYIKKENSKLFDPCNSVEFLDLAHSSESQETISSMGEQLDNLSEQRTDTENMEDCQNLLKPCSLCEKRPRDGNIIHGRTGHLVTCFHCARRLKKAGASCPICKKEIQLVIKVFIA
Target sequence (Q00987 whole entry, looked up): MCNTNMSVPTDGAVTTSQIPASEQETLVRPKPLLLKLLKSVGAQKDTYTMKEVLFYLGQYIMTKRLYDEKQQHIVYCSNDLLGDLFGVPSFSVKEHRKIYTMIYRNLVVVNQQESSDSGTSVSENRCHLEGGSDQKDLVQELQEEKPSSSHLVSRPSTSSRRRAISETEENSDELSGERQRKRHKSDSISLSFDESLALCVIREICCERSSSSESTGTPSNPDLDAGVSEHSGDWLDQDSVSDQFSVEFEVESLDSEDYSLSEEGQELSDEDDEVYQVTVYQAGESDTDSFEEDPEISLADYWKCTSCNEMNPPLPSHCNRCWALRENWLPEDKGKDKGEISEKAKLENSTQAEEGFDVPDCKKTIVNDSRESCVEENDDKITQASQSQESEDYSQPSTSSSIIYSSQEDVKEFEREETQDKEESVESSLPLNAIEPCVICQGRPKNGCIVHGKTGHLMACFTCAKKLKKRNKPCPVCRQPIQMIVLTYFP
CHOP UPR activ – activators of apoptotic arm of unfolded protein response (CHOP); CHO-CHOP luciferase reporter, UPR activation, luminescence; percent of tunicamycin response over DMSO baseline; activation, % at 10 µM; actives 0.34% (n = 330,000); AID 449763;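 active = at 10 µM dose, activation of 40% or more, normalized to positive control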
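Assay system: CHO-CHOP cells, stable luciferase reporter of PERK-eIF2a-CHOP signalling / Buffer or medium: F12 plus 10% serum / Compound dosing: one dose, 10 µM in 0.5% DMSO / Times: 6 h compound treatment, 37 °C / Technique: luciferase luminescence / Read-out: % reporter activation, DMSO baseline versus tunicamycin full activation / Benchmarks: tunicamycin and DMSO controls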
Beta apoptosis – beta cell apoptosis inhibition; AID 435005; INS-1E cytokine-induced death, ATP luminescence, 48 h; percent of positive-control rescue, neutral wells zero; actives 0.8% (n = 300,000); protection from apoptosis, % (test concentration not listed);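 active = Every replicate reaches about 75%, or at least half do and their mean reaches it too, limit read from the data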;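 also: higher means more ATP so stronger rescue from cytokine killing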
CSC inhib – blocks cancer stem cells. cancer stem cell-like cells viability, luminescence. inhibition, % at 7.5 µM. actives 1.1% (n = 300,000). AID 2717; in the data active = inhibition above about 75%; tested in HMLE shEcad cells
Mdm2-MdmX conf – confirmation of human Mdm2/MdmX interaction inhibitors; Mdm2-MdmX binding, luminescent assay; shares compounds with Mdm2-MdmX inh; actives 55% (n = 10,000); inhibition, % at 8 µM; in the data active = inhibition above about 40%
FLuc counter – full-length luciferase inhibition in Mdm2/MdmX counter-screen | shares compounds with Mdm2-MdmX inh | SaOS-2 full-length luciferase counterscreen, luminescence | inhibition, % at 8 µM | actives 77% (n = 6,200) | AID 504607;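 active = mean inhibition at 8 µM reaching about 37%, which flags the compound as non-specific, limit read from the data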;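 also: p53-null SaOS-2 cells with luciferase driven by a doxycycline-inducible promoter; compound on cells about two nights before reading with doxycycline added after day one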
A number is an active result; i = inactive; nt = not tested or not shown. Rows were chosen to be rich in hits. Some 4.8% of all compounds tested hit in one or more screens of this group.

SMILES | SKKanGAS inh | UPR XBP1 act | Mdm2-MdmX inh | CHOP UPR activ | Beta apoptosis | CSC inhib | Mdm2-MdmX conf | FLuc counter
CC(C)[C@H](CO)N(Cc1cccc(F)c1)c1nc(Nc2cccc(Cl)c2)c2ncn(C(C)C)c2n1 | i | i | 54.9 | i | i | i | i | nt
CC1(C)CC(=O)c2sc(NC(=O)c3ccccc3)nc2C1 | i | i | i | i | i | i | nt | nt
Cc1cc(C(=O)N/N=C/c2cccs2)n[nH]1 | i | i | i | i | i | i | nt | nt
Cc1ccc(S(=O)(=O)n2c(N)nc3ccccc32)cc1 | i | i | i | i | i | i | nt | nt
CCc1nc2ccc(C(=O)NC3CCC(C)CC3)cc2nc1CC (stereo unspecified) | i | i | i | i | i | i | nt | nt
O=C1NC[C@H](c2ccccc2)OC(=O)[C@@H](Cc2ccc(F)cc2)CC/C=C/C[C@@H]1CC(=O)N(CCO)Cc1ccccc1 | nt | i | i | i | i | i | nt | nt
CCOc1cc(S(=O)(=O)NCc2ccc(OC)cc2)c(OCC)cc1-n1cnnn1 | nt | i | 50.8 | i | i | nt | 45.5 | 85.7
O=C(O)CN1C(=O)/C(=C/c2ccccc2Br)Oc2ccccc21 | i | i | i | i | i | i | nt | nt
COc1ccc(/C=N/NC(=O)c2ccn[nH]2)cc1COc1ccc([N+](=O)[O-])c(C)c1 | i | i | i | i | nt | i | nt | nt
Cc1ccc(S(=O)(=O)NCCC(=O)NC2CC2)cc1 | i | i | i | i | i | i | nt | nt
CCOc1ccc(NC(=O)C2CCN(S(=O)(=O)c3ccc4c(c3)C(C)(C)C(=O)N4C)CC2)cc1 | i | i | i | i | i | i | nt | nt
COc1ccccc1NC(=O)Nc1nc(CC(=O)N2CCN(c3ccccc3)CC2)cs1 | i | i | i | i | i | i | nt | nt
O=[N+]([O-])c1cc(S(=O)(=O)NCCN2CCOCC2)ccc1Sc1nnnn1-c1ccccc1 | i | i | 65.6 | i | i | i | 49.7 | i
COCCCN=C1NN=C(c2cc(C)n(Cc3ccccc3Cl)c2C)CS1 | i | i | 79 | i | i | i | 76 | 80
CC(NC(=O)c1ccccc1Cl)C(=O)N1CCN(Cc2ccc3c(c2)OCO3)CC1 (stereo unspecified) | nt | i | i | i | nt | nt | nt | nt
Cc1ccc(Cl)c(NC(=O)COC(=O)c2ccccc2C(=O)c2ccc(Cl)c([N+](=O)[O-])c2)c1Cl | i | nt | nt | nt | i | i | nt | nt
O=C(O)COc1ccccc1/C=N/NC(=O)c1cc(-c2ccc(Cl)cc2)nc2ccccc12 | i | i | i | i | i | i | nt | nt
Cc1cc(C(=O)COC(=O)c2ccccc2O)c(C)n1CC1CCCO1 (stereo unspecified) | nt | i | 94 | i | i | nt | 97 | i
Nc1ncc(-c2nnnn2-c2ccc(Cl)cc2)c(-c2ccc(Cl)cc2)n1 | i | i | 57 | i | i | i | 68 | 46
CN1CCN(c2nc(-c3ccc(C(C)(C)C)cc3)nc3ccccc23)CC1 | i | i | 50 | i | i | i | 48 | 173
COc1cc(C2NCC(c3ccc(Cl)cc3Cl)c3c2[nH]c2ccccc32)cc(OC)c1OC (stereo unspecified) | i | i | 61.1 | i | i | 80.6 | i | nt
Cc1ccc(C(=O)OCC(=O)N2CCOCC2)cc1 | i | i | i | i | i | i | nt | nt
CCOC(=O)c1c(NC(=O)C2=C(C)NC(=S)NC2c2ccc(CC)cc2)sc(C)c1C (stereo unspecified) | i | i | 64.0 | i | i | i | i | nt
Cc1ccc(OCC(=O)Nc2ccc(Cl)cc2)c(-n2nc3ccccc3n2)c1 | i | i | 78 | i | i | i | 72 | 81
Oc1c(C(c2ccc(Cl)cc2)N2CCCC2)cc(Cl)c2cccnc12 (stereo unspecified) | 80 | i | 80 | i | i | 99 | 72 | i
Cn1c(/C=C/c2ccc(Cl)cc2)c([N+](=O)[O-])c(=O)n(C)c1=O | i | i | 64 | i | i | i | 44 | 37
COc1cc(/C=C2/SC(=Nc3ccc(O)cc3)NC2=O)cc(OC)c1O | i | i | 62 | i | nt | nt | 61 | 62
O=C(Nc1cccc2[nH]ncc12)c1ccc(F)cc1 | i | i | 60 | i | i | i | 74 | i
